From ChEMBL document CHEMBL3822431, “Hydroxychalcone inhibitors of Streptococcus mutans glucosyl transferases and biofilms as potential anticaries agents” (Bioorg Med Chem Lett, 2016)
Calls of active or inactive are those of the source. No cut-off for these calls is given here.

What was measured:
[1] = biological target: T1, Glucosyltransferase-S (Streptococcus mutans serotype c (strain ATCC 700610 / UA159)) (UniProt P49331); test: Inhibition of Wild-type Streptococcus mutans UA159 glucosyltransferase D at 50 uM by zymography
T1 sequence (whole entry): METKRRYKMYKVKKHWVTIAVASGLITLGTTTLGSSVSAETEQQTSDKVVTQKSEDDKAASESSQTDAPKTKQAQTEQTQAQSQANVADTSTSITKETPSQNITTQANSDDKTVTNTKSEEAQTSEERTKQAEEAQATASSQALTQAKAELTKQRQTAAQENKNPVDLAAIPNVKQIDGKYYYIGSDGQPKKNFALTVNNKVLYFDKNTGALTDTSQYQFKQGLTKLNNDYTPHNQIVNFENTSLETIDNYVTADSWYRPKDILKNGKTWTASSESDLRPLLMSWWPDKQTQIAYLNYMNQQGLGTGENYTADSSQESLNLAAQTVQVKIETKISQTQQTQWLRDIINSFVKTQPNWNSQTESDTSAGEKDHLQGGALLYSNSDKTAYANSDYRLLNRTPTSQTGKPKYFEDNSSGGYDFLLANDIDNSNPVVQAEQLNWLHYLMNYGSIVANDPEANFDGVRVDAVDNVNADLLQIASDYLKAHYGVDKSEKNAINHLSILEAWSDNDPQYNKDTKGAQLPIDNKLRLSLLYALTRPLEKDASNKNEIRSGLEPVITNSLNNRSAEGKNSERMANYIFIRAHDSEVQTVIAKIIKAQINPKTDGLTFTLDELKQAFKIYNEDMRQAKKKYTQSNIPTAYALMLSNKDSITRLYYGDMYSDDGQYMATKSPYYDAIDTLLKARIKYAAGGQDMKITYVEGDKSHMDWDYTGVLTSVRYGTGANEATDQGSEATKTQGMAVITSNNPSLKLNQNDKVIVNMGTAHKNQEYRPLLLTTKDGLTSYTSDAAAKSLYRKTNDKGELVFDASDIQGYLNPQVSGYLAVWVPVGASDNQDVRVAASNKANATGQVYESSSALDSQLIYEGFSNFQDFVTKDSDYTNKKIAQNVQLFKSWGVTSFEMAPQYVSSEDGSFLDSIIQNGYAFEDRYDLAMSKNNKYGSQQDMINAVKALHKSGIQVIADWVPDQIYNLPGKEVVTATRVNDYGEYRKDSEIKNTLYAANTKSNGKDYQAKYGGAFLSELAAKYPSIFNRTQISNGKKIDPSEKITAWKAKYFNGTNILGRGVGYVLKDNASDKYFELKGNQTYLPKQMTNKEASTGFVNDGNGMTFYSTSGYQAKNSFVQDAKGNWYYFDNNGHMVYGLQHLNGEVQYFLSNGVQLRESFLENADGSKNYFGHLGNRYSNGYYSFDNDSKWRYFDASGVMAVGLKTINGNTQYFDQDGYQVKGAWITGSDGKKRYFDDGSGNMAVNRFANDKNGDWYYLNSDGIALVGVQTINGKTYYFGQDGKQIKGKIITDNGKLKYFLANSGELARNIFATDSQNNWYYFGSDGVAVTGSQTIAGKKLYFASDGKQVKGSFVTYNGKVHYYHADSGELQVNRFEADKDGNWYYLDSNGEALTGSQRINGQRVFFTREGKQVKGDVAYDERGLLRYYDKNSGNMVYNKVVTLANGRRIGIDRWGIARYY
Summary of the method: (§1)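 Compound (50 µM) added to overnight S. mutans UA159 wild-type cultures; Gtfs concentrated from supernatants, run on duplicate SDS-PAGE; second gel used for zymogram, glucan band intensity taken as Gtf activity.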

[2] = biological target: T2, Glucosyltransferase-SI (Streptococcus mutans serotype c (strain ATCC 700610 / UA159)) (UniProt P13470); test: Inhibition of Wild-type Streptococcus mutans UA159 glucosyltransferase C at 50 uM by zymography; summary of the method: as §1
T2 sequence (whole entry): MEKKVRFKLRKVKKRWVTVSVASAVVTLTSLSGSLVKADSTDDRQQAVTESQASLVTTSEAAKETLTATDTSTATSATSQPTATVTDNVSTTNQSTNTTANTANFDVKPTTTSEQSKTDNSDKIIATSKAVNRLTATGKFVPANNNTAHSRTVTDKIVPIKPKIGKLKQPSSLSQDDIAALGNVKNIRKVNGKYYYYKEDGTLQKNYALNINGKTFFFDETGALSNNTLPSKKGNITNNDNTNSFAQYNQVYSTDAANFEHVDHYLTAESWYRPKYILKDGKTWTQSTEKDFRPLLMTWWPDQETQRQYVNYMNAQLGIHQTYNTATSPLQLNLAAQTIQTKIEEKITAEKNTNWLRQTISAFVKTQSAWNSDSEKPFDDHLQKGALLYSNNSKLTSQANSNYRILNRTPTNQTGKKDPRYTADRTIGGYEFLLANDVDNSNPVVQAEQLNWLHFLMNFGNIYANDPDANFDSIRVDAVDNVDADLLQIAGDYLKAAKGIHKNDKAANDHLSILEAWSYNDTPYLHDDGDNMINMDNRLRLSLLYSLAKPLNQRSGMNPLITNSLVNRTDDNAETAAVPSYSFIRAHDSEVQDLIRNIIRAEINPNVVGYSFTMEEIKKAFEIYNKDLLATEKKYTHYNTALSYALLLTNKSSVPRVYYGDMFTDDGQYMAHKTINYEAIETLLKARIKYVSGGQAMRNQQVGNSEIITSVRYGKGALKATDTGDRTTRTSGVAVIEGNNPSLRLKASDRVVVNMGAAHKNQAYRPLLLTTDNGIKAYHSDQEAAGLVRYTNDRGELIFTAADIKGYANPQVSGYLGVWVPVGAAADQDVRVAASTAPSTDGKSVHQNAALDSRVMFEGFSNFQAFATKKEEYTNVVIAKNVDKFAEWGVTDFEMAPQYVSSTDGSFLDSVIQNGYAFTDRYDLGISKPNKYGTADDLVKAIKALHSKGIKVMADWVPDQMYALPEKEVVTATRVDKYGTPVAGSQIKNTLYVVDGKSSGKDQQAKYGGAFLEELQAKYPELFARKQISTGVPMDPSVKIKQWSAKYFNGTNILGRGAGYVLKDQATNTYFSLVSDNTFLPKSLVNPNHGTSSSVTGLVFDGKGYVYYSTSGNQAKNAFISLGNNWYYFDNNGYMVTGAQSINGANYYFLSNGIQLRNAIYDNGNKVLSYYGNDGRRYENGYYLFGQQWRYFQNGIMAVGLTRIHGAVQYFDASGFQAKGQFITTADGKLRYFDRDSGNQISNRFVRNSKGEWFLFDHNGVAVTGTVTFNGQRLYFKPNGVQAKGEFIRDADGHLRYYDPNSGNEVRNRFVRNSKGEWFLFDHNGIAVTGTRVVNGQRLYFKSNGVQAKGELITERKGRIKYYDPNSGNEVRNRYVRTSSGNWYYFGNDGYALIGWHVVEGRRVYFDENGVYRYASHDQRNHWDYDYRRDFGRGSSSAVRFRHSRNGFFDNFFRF

| inhibition [1] | inhibition [2] | SMILES |
| --- | --- | --- |
| Active | Active | O=C(/C=C\c1ccc(O)cc1O)c1ccc(O)cc1 |
| Active | Active | O=C(/C=C/c1cc(O)c(O)cc1O)c1ccccc1O (stereo in doubt; 18c) |
| Active | Active | O=C(/C=C/c1ccc(O)cc1O)c1ccc(O)cc1 |
| Active | Active | O=C(/C=C\c1ccc(O)cc1O)c1cccc(O)c1 |
| Active | Active | O=C(/C=C/c1ccc(O)cc1O)c1cccc(O)c1 (stereo in doubt; 9a) |
